Molecules are shown by their SMILES. Activity calls are given as the source filed them. No cut-off for these calls is given here.

The test system of series [1] is SW1573. As to the kind of experiment: Antiproliferative activity against human SW1573 cells after 48 hrs by SRB assay. Conditions: SW1573, 48 h. Type of series: functional. The procedure, abridged:
(§1)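 Human solid tumor lines and three immortalized nontumor lines in culture, exposed to the test agent. Read-out is growth inhibition, reported as GI50 (μM).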

In series [2] the test system is HBL-100. As to the kind of experiment: Antiproliferative activity against human HBL100 cells after 48 hrs by SRB assay. Type of series: functional. The following applies: HBL-100, 48 h. An outline of the steps: as §1
The target in series [3] is DNA topoisomerase 2-alpha (Homo sapiens) (UniProt P11388). As to the kind of experiment: Inhibition of human topoisomerase 2 alpha assessed as inhibition of relaxation of SC plasmid pHOT1 at 100 uM after 30 to 60 mins by gel electrophoresis relative to control. An outline of the steps: (§2)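 Purified TOP2 incubated with negatively supercoiled plasmid pHOT1. Supercoiled, nicked and relaxed topoisomers separated by agarose gel electrophoresis. Compared with lanes without enzyme and with enzyme alone.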
DNA topoisomerase 2-alpha (Homo sapiens), sequence (P11388 whole entry): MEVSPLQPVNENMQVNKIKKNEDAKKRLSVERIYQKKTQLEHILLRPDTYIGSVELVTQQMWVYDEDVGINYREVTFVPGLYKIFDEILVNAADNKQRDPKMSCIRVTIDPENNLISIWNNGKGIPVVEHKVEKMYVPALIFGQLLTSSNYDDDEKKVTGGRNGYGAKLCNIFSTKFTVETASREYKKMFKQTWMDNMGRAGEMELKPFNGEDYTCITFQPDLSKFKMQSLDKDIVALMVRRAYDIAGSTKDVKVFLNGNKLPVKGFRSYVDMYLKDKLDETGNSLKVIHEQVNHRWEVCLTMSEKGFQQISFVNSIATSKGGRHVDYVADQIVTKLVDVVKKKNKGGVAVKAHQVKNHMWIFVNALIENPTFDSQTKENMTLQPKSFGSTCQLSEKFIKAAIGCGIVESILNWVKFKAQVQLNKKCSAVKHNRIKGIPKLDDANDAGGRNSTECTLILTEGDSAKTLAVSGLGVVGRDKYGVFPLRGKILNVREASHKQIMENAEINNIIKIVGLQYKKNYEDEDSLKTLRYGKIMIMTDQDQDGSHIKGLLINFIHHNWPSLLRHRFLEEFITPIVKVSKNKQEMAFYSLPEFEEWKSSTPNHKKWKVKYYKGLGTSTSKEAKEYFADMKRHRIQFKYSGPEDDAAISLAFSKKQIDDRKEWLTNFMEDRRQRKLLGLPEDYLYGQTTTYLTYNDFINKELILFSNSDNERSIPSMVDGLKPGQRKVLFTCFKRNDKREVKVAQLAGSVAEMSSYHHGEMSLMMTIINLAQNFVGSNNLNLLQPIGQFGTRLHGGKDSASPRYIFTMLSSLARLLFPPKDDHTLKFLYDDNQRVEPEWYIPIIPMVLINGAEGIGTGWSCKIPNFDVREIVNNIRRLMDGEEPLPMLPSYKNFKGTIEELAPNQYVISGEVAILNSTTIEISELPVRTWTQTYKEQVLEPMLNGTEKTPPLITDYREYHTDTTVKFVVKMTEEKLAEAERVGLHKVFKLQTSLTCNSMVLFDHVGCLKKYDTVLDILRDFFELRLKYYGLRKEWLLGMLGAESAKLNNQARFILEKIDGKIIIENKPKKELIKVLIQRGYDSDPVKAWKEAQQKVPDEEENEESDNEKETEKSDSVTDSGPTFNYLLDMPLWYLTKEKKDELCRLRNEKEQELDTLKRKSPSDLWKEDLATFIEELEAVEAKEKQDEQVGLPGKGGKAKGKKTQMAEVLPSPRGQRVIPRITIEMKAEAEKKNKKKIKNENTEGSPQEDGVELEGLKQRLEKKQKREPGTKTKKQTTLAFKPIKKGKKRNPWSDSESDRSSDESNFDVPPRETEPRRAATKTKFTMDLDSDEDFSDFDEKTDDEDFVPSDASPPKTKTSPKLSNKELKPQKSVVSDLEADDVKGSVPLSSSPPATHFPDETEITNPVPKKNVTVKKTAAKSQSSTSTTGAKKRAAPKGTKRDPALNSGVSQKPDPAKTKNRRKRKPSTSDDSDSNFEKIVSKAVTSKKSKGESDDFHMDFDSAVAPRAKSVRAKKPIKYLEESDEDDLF

Series [4] deals with WiDr. As to the kind of experiment: Induction of apoptosis in human WiDr cells assessed as early apoptotic cells at 6 uM after 24 hrs by annexin V/Pi staining technique. The class given is functional.
The subject of series [5] is HeLa. As to the kind of experiment: Induction of DNA damage in human HeLa cells assessed as expression of cyclin B1 uM after 24 hrs by immunoblotting. The class given is functional, cell-based. An outline of the steps:
(§3)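 HeLa cells exposed at 7.5 μM, sampled at 3, 6, 12 and 24 h. Protein extracts probed by Western blot for phospho-Chk2, phospho-H2AX and cyclin B1. Phospho-histone H3 Ser10 detected with a phospho-specific antibody. Includes a positive-control lane.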

Series [6] concerns T47D. As to the kind of experiment: Antiproliferative activity against human T47D cells after 48 hrs by SRB assay. The class given is functional. An outline of the steps: as §1
Series [7] has as its target DNA topoisomerase 2-alpha (Homo sapiens) (UniProt P11388). As to the kind of experiment: Inhibition of human topoisomerase 2 alpha assessed as inhibition of relaxation of NcK plasmid pHOT1 at 100 uM after 30 to 60 mins by gel electrophoresis relative to control. The procedure, abridged:
as §2

Series [8] relates to WiDr. As to the kind of experiment: Antiproliferative activity against human WiDr cells after 48 hrs by SRB assay. The class given is functional. An outline of the steps:
as §1

For series [9], the system named is WiDr. As to the kind of experiment: Induction of apoptosis in human WiDr cells assessed as late apoptotic cells at 8 uM after 24 hrs by annexin V/Pi staining technique. The class given is functional.
In series [10] the test system is T47D. As to the kind of experiment: Induction of apoptosis in human T47D cells assessed as early apoptotic cells at 8 uM after 24 hrs by annexin V/Pi staining technique. The class given is functional.
Series [11] concerns T47D. As to the kind of experiment: Induction of apoptosis in human T47D cells assessed as early apoptotic cells at 6 uM after 24 hrs by annexin V/Pi staining technique. Type of series: functional.
Series [12] has as its system HBL-100. As to the kind of experiment: Cell cycle arrest in human HBL100 cells assessed as accumulation of cells in G2/M phase after 24 hrs by flow cytometry. Type of series: functional, cell-based. The procedure, abridged:
(§4)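 Flow cytometry of DNA content, giving the G0/G1, S, G2/M and sub-G1 fractions. Cells treated for 24 h at three doses alongside untreated controls. Values are means of at least two experiments.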

Series [13] has as its system T47D. As to the kind of experiment: Induction of apoptosis in human T47D cells assessed as late apoptotic cells at 8 uM after 24 hrs by annexin V/Pi staining technique. The class given is functional.
Series [14] can be described thus: Antiproliferative activity against human MCF10A cells after 48 hrs by SRB assay. Type of series: cell-based, MCF-10A. The procedure, abridged: as §1
The test system of series [15] is HeLa. As to the kind of experiment: Induction of DNA damage in human HeLa cells assessed as phosphorylation of H2AX at 7.5 uM after 24 hrs by immunoblotting. Type of series: functional, cell-based. An outline of the steps: as §3
In series [16] the test system is HeLa. As to the kind of experiment: Cell cycle arrest in human HeLa cells assessed as accumulation of cells in G2/M phase after 24 hrs by flow cytometry. Type of series: functional, cell-based. An outline of the steps: as §4
Series [17] has as its system T47D. As to the kind of experiment: Cell cycle arrest in human T47D cells assessed as accumulation of cells in G2/M phase after 24 hrs by flow cytometry. Type of series: functional, cell-based. The procedure, abridged:
as §4

Series [18] deals with T47D. As to the kind of experiment: Induction of apoptosis in human T47D cells assessed as late apoptotic cells at 6 uM after 24 hrs by annexin V/Pi staining technique. Type of series: functional.
Series [19] relates to WiDr. As to the kind of experiment: Induction of apoptosis in human WiDr cells assessed as late apoptotic cells at 6 uM after 24 hrs by annexin V/Pi staining technique. Type of series: functional.
In series [20] the test system is HeLa. As to the kind of experiment: Induction of DNA damage in human HeLa cells assessed as phosphorylation of ChK2 at 7.5 uM after 24 hrs by immunoblotting. The class given is functional, cell-based. An outline of the steps: as §3
Series [21] has as its system HBL-100. As to the kind of experiment: Induction of apoptosis in human HBL100 cells assessed as early apoptotic cells at 2 uM after 24 hrs by annexin V/Pi staining technique. The class given is functional.
The nature of series [22]: Antiproliferative activity against human HS27 cells after 48 hrs by SRB assay. Type of series: cell-based. The procedure, abridged:
as §1

Series [23] concerns HeLa. As to the kind of experiment: Induction of apoptosis in human HeLa cells assessed as early apoptotic cells at 6 uM after 24 hrs by annexin V/Pi staining technique. Type of series: functional.
Series [24] has as its target DNA topoisomerase 2-alpha (Homo sapiens) (UniProt P11388). As to the kind of experiment: Inhibition of human topoisomerase 2 alpha assessed as inhibition of decatenation of KDNA at 100 uM after 30 to 60 mins by gel electrophoresis with ethidium bromide relative to control. The procedure, abridged:
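Decatenation assay: purified TOP2 incubated with kinetoplast DNA. Released minicircles (nicked, supercoiled and relaxed forms) resolved by agarose gel electrophoresis. Compared with lanes without enzyme and with enzyme alone, plus reference TOP2 inhibitors.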

The test system of series [25] is HBL-100. As to the kind of experiment: Induction of apoptosis in human HBL100 cells assessed as late apoptotic cells at 4 uM after 24 hrs by annexin V/Pi staining technique. Type of series: functional.
The subject of series [26] is WiDr. As to the kind of experiment: Cell cycle arrest in human WiDr cells assessed as accumulation of cells in G2/M phase after 24 hrs by flow cytometry. Type of series: functional, cell-based. The procedure, abridged:
as §4

Series [27] relates to HeLa. As to the kind of experiment: Induction of apoptosis in human HeLa cells assessed as late apoptotic cells at 8 uM after 24 hrs by annexin V/Pi staining technique. Type of series: functional.
In series [28] the test system is WiDr. As to the kind of experiment: Induction of apoptosis in human WiDr cells assessed as early apoptotic cells at 8 uM after 24 hrs by annexin V/Pi staining technique. Type of series: functional.
Series [29] concerns HeLa. As to the kind of experiment: Induction of apoptosis in human HeLa cells assessed as early apoptotic cells at 8 uM after 24 hrs by annexin V/Pi staining technique. The class given is functional.
Series [30] has as its system SW1573. As to the kind of experiment: Cell cycle arrest in human SW1573 cells assessed as accumulation of cells in G2/M phase after 24 hrs by flow cytometry. Type of series: functional, cell-based. The procedure, abridged:
as §4

For series [31], the system named is HeLa. As to the kind of experiment: Induction of apoptosis in human HeLa cells assessed as late apoptotic cells at 6 uM after 24 hrs by annexin V/Pi staining technique. Type of series: functional.
The target in series [32] is DNA topoisomerase 2-alpha (Homo sapiens) (UniProt P11388). As to the kind of experiment: Inhibition of human topoisomerase 2 alpha assessed as inhibition of relaxation of Rel plasmid pHOT1 at 100 uM after 30 to 60 mins by gel electrophoresis relative to control. An outline of the steps: as §2
Series [33] shares this target. As to the kind of experiment: Inhibition of human topoisomerase 2 alpha assessed as inhibition of formation of Lin form of plasmid pHOT1 at 100 uM after 30 to 60 mins by gel electrophoresis inthe presence of exsess of ethidium bromide relative to control. An outline of the steps: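 Cleavage-complex assay: purified TOP2 incubated with plasmid pHOT1. Agarose gel electrophoresis detects the linear (Lin) DNA form produced by trapped enzyme-cut intermediates.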

In series [34] the test system is HBL-100. As to the kind of experiment: Induction of apoptosis in human HBL100 cells assessed as early apoptotic cells at 4 uM after 24 hrs by annexin V/Pi staining technique. Type of series: functional.
The test system of series [35] is HeLa. As to the kind of experiment: Antiproliferative activity against human HeLa cells after 48 hrs by SRB assay. Type of series: functional. An outline of the steps: as §1
The subject of series [36] is hTERT-HPNE (Homo sapiens). As to the kind of experiment: Antiproliferative activity against hTERT-HPNE cells after 48 hrs by SRB assay.
For series [37], the system named is HBL-100. As to the kind of experiment: Induction of apoptosis in human HBL100 cells assessed as late apoptotic cells at 2 uM after 24 hrs by annexin V/Pi staining technique. The class given is functional.

Consider `COC(=O)C#CC(O/C=C/C(=O)OC)C(C)c1ccccc1` (stereo unspecified), for which the concentration for 50% growth inhibition (GI50) turned out to be 1200 nM in the series on SW1573 [1] and 490 nM in the series with HBL-100 [2].

`CCC(C)C(C#CC(=O)OC)O/C=C/C(=O)OC` (stereo unspecified): the GI50 in the series with SW1573 [1] was found to be 910 nM; in the series with HBL-100 [2], 340 nM.

As to `COC(=O)C#CC(CCc1ccccc1)O/C=C/C(=O)OC` (stereo unspecified), the GI50 in the series with SW1573 [1] and with HBL-100 [2] was 2600 nM throughout.

`CCOC(=O)C#CCO/C=C/C(=O)OC`: the GI50 in the series with SW1573 [1] was found to be 1800 nM; with HBL-100 [2] it was 2400 nM.

`COC(=O)C#CC(O/C=C/C(=O)OC)C1CC1` (stereo unspecified): the GI50 was 1800 nM with SW1573 [1] and 250 nM with HBL-100 [2].

Take `CCCCCCCCCCC(C#CC(=O)OC)O/C=C/C(=O)OC` (stereo unspecified): the GI50 in the series with SW1573 [1] was found to be 2000 nM; in the series with HBL-100 [2] it was 2200 nM.

As for `Cc1ccc(S(=O)(=O)C#CC(O/C=C/S(=O)(=O)c2ccc(C)cc2)C(C)C)cc1` (stereo unspecified), the concentration for 50% growth inhibition (GI50) was 3200 nM in the series on SW1573 [1] and 3800 nM with HBL-100 [2].

As to `CCCCCC(C#CC(=O)OC)O/C=C/C(=O)OC` (stereo unspecified), the concentration for 50% growth inhibition (GI50) with SW1573 [1] was 1700 nM; in the series on HBL-100 [2], 1900 nM.

As to `CCCC(C#CC(=O)OC)O/C=C/C(=O)OC` (stereo unspecified), the GI50 with SW1573 [1] was 320 nM; in the series on HBL-100 [2] it was 270 nM.

In the case of `CCOC(=O)C#CC(O/C=C/C(=O)OC)C(C)C` (stereo unspecified), the GI50 with SW1573 [1] amounted to 960 nM; with HBL-100 [2], 880 nM.

Turning to `COC(=O)C#CC(C)O/C=C/C(=O)OC` (stereo unspecified), the values for the 50% growth inhibitory concentration (GI50) with SW1573 [1] and in the series with HBL-100 [2] were 1700 nM and 300 nM, respectively.

Take `CCCCCCC(C#CC(=O)O)O/C=C/C(=O)OC` (stereo unspecified): the GI50 in the series on SW1573 [1] and with HBL-100 [2] was > 100000 nM in each case.

Turning to `CCCCC(C#CC(=O)OC)O/C=C/C(=O)OC` (stereo unspecified), the outcome in series [3], in [7], in series [24] and in series [32] was Active. Besides, the Activity in the series on WiDr [4] is 12%; with WiDr [9] it was 28%; in the series on T47D [10] it was 11%; in the series with T47D [11], 12%; with HBL-100 [12], “Dose-dependent effect”; in the series on T47D [13], 19%. Moreover, the Activity entry in the series with HeLa [16] was “Dose-dependent effect”; in the series with T47D [17] it was “Dose-dependent effect”; in the series with T47D [18], 24%; in the series on WiDr [19], 21%; in the series on HBL-100 [21], 6.7%; with HeLa [23], 8.7%. In addition, the Activity in the series on HBL-100 [25] is 12%; with WiDr [26], “Dose-dependent effect”; with HeLa [27] it was 11%; in the series with WiDr [28] it was 11%; in the series with HeLa [29], 10%; with SW1573 [30], “Dose-dependent effect”. The Activity in the series with HeLa [31] turned out to be 9%; in the series with HBL-100 [34], 5.3%; with HBL-100 [37], 12%. Moreover, the outcome (in the series with HeLa [5]; with HeLa [15]; with HeLa [20]; in series [33]) was inactive. For the same molecule, the 50% growth inhibitory concentration (GI50) in the series with T47D [6] came out at 3800 nM; in the series with WiDr [8], 3100 nM; in the series with SW1573 [1], 240 nM; in the series on HeLa [35], 2800 nM; in the series on HBL-100 [2], 250 nM. The 50% growth inhibitory concentration (GI50) at 48 h in [14] is 34000 nM; in [22], 1900 nM; in series [36] it was 1300 nM.

The record behind these values is ChEMBL document CHEMBL1157743, “Mitotic arrest induced by a novel family of DNA topoisomerase II inhibitors” (J Med Chem, 2010).
